Results reported in publication PMC10913580 (Nature chemistry, 2023).

Assays:
[1] = test system: ternary complex between CRBN and off-target ZFP91; experiment: NanoBRET ternary complex formation assay; type: cell-based; conditions: U2OS cells expressing ZFP91-NLuc and HaloTag-CRBN, 1 μM dose
Method in brief: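 U2OS stably expressing ZFP91–NLuc, transfected with HaloTag–CRBN plasmid (2 μg per 100,000 cells). After 14 h, plated at 3,000 cells/well in phenol-red-free Opti-MEM with 4% FBS. NanoBRET 618 ligand 100 nM final, 18 h; no-ligand control wells. Compound 1 μM final, 15 min; furimazine 10 μM final, 5 min. mBU = (618/460 nm emission) × 1,000, minus no-ligand control.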

[2] = test system: ZF degrons fused to eGFP in U2OS cells; experiment: Automated imaging assay for degradation of ZF degron-tagged eGFP; type: cell-based; conditions: 14 stable U2OS ZF reporter cell lines, 24 h, dosing range 4.3 nM to 6 μM
Method in brief: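 U2OS lines stably carrying lentiviral Cilantro 2 reporters (ZF degron–eGFP plus untagged mCherry) under 1 μg ml−1 puromycin. 3,000 cells/well seeded onto compound-preprinted plates; 24 h. PBS wash, 4% paraformaldehyde fix, nuclear stain, eGFP/mCherry imaging. Per-cell eGFP normalized to mCherry, well means to DMSO wells; 1 minus value gives degradation fraction, summed across doses as degradation score. Z′ from controls.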

ZFP91 [3] = molecular target: T1, ZFP91 (Homo sapiens, UniProt Q96JP5+Q96SW2); experiment: Immunoblot of endogenous ZFP91 in Jurkat cells; type: cell-based
Method in brief: (§1)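 Cells grown in RPMI 1640 with 10% FBS, then compound-treated. Lysis in ice-cold M-PER with protease and phosphatase inhibitors. 20–50 μg protein run on 4–12% Bis-Tris gels and transferred to nitrocellulose. Probed with anti-ZFP91 or anti-IKZF3 primary antibodies (1:1,000), then fluorescent secondaries (1:3,000).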

SALL4 = SALL4 (Homo sapiens, UniProt Q96SW2+Q9UJQ4); experiment: Global proteomic analysis of KELLY cells treated with PROTACs; type: cell-based; conditions: 100 nM
Method in brief: (§2)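 Cells were dosed with test compound at 0.1 μM or with DMSO for 5 h, then washed in PBS and snap-frozen. Lysis was in 8 M urea, 50 mM NaCl, 50 mM EPPS pH 8.5 with protease and phosphatase inhibitors, with bead beating. Digestion used LysC (1:50, 12 h, room temperature), then trypsin (1:50, 6 h, 37 °C). Label-free LC-MS followed; abundances were scaled and statistics run with limma.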

ALK = ALK (Homo sapiens, UniProt P06748+Q96SW2+Q9UM73); experiment: Global proteomic analysis of SU-DHL-1 cells treated with PROTACs; type: cell-based; conditions: 0.1 μM, 5 h
Method in brief: as §2

ZFP91 [4] = molecular target: T1, ZFP91; experiment: Immunoblot of endogenous ZFP91 in SU-DHL-1 cells; type: cell-based
Method in brief: as §1

ZFP91 [5] = molecular target: T1, ZFP91; experiment: Immunoblot of endogenous ZFP91 in H2228 cells; type: cell-based
Method in brief: as §1

ZFP91 and IKZF3 = experiment: Immunoblot of endogenous ZFP91 and IKZF3 in MM1.S cells; type: cell-based
Method in brief: as §1

[6] = test system: ZF proteins and other off-targets in MOLT4 and KELLY cells; experiment: MS-based global proteomics of MOLT4 and KELLY cells treated with imide analogues; type: cell-based, human; conditions: 1 μM, 5 h
Method in brief: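 MOLT4 or Kelly cells given 1 μM compound or DMSO, 5 h. PBS-washed pellets snap-frozen, lysed in 8 M urea, 50 mM NaCl, 50 mM EPPS pH 8.5 with inhibitors by bead beating; Bradford quantitation. 50 μg protein reduced, alkylated, methanol/chloroform precipitated; LysC (1:50, 12 h, room temperature) then trypsin (1:50, 6 h, 37 °C). C18-desalted, LC–MS. Abundances scaled; limma statistics.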

N#Cc1ccc(O[C@H]2CC[C@H](NC(=O)c3ccc(N4CCC(CN5CCN(c6cc7c(cc6F)C(=O)N(C6CCC(=O)NC6=O)C7=O)CC5)CC4)nn3)CC2)cc1Cl (some centres unmarked) [ARV110]
BRET signal, ternary complex formation between CRBN and ZFP91 [1]: reduced ternary complex formation with off-target ZFP91

Cc1cc(Nc2ncc(Cl)c(Nc3ccccc3S(=O)(=O)C(C)C)n2)c(OC(C)C)cc1C1CCN(CC(=O)NCCNc2cccc3c2C(=O)N(C2CCC(=O)NC2=O)C3=O)CC1 (centres unmarked) [MS4078]
degradation of ZF degron-tagged eGFP (off-target ZF degradation) [2]: had a high level of off-target ZF degradation
off-target degradation of endogenous ZFP91 (immunoblot) (ZFP91 [3]): off-target degradation of endogenous ZF protein ZFP91
degradation of SALL4 (global proteomics) (SALL4): induced degradation of SALL4
degradation of ALK (global proteomics) (ALK): induced degradation of ALK
off-target degradation of endogenous ZFP91 (immunoblot) (ZFP91 [4]): off-target degradation of endogenous ZF proteins ZFP91
off-target degradation of endogenous ZFP91 (immunoblot) (ZFP91 [5]): off-target degradation of endogenous ZF proteins ZFP91

Nc1ccc2c(c1)C(=O)N(C1CCC(=O)NC1=O)C2=O (centres unmarked) [compound 8, 5-aminothalidomide]
degradation of endogenous ZFP91 and IKZF3 (immunoblot) (ZFP91 and IKZF3): decrease in overall degradation potency as compared to pomalidomide

CC[C@H](C(=O)N1CCCC[C@H]1C(=O)O[C@H](CCc1ccc(OC)c(OC)c1)c1ccccc1OCC(=O)NCCCCCCOc1cccc2c1C(=O)N(C1CCC(=O)NC1=O)C2=O)c1cc(OC)c(OC)c(OC)c1 (some centres unmarked) [dTAG-13]
off-target degradation of endogenous ZFP91 (immunoblot) (ZFP91 [3]): off-target degradation of endogenous ZF protein ZFP91

Nc1cccc2c1C(=O)N(C1CCC(=O)NC1=O)C2=O (centres unmarked) [pomalidomide]
degradation of ZF degron-tagged eGFP (off-target ZF degradation) [2]: degraded all 12 ZF degrons that are sensitive to it in a dose-dependent manner
degradation of ZF proteins and other off-targets (global proteomics) [6]: triggered the degradation of several ZF proteins
